Measured values: ChEMBL document CHEMBL5244249, “Discovery of tofacitinib derivatives as orally active antitumor agents based on the scaffold hybridization strategy” (Eur J Med Chem, 2020)
Active and inactive are the calls of the source. The rule behind the calls is not given here.

Legend:
MGC-803 [1] = assay: Induction of mitochondrial dysfunction in human MGC-803 cells assessed as increase in ratio of green to red fluorescence intensity at 10 uM incubated for 24 hrs by JC-1 staining based fluorescence microscopic analysis; assay type: functional
MGC-803 [2] = assay: Induction of apoptosis in human MGC-803 cells assessed as total apoptotic cells at 10 uM incubated for 24 hrs by Annexin V-FITC/PI staining based flow cytometric analysis (reference value: 7.7 %); assay type: functional
[3] = Activation of MAPK pathway in human MGC-803 cells assessed as increase in phosphorylated p38 expression at 5 to 10 uM incubated for 24 hrs by Western blot analysis; assay type: cell-based; details: filed as activator, dose 5-10 µM
[4] = Toxicity in SCID mouse xenografted with human MGC-803 cells assessed as effect on general health at 12.5 to 25 mg/kg, IG administered for 21 days; assay type: organism-based; details: in vivo, po, 504 h, dose 12.5-25 mg/kg, time 21 day
In short: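 SCID mice bearing subcutaneous MGC-803 xenografts (right side) dosed with 12.5 or 25 mg/kg over 21 days, 0.5% CMC-Na vehicle as control; body weight and tumor size monitored periodically; major organs examined histopathologically at end; means ± SD.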

## Cc1cc(N2CC[C@@H](C)[C@@H](N(C)c3ncnc4[nH]ccc34)C2)n2nc(SCc3ccc(C(F)(F)F)cc3)nc2n1
MGC-803 [1]
  Ratio: <=8.73
MGC-803 [2]
  Activity: 40.7%
[3]
  Activity: Active
[4]
  Activity: Non-Toxic
